A selection: hits, their analogues and other compounds. The true share with any hit is near 3.7%.
MT stabilize HCS – microtubule stabilization, imaging screen; HeLa tubulin immunostaining HCS, 24 h; share of cells brighter than vehicle mean+2SD; % tubulin-high responders, % at 10 µM; actives 0.83% (n = 200,000); AID 2205;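 active = plate Z-score above 3 for both tubulin-high and condensed-nucleus cell shares, with cell loss under 80%, at 10 µM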;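 note: anti alpha tubulin signal scored within the nucleus-defined area of each cell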
Redox H2O2 prof – compounds producing H2O2 with reducing agent – biochemical, NIH compound library profiling, artefact control for MLSCN library redox annotation, primary screen. activation, % at 10 µM. actives 0.03% (n = 200,000). DTT-dependent redox cycling H2O2, phenol red/HRP absorbance; 100% = 100 µM peroxide control, 0% = buffer;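 active = activation of at least 50% relative to the plate's high and low controls in the primary single-dose screen; inactive = activation below 50%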;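 note: compound incubated with DTT at 0.8 mM final as the reducing agent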
bCat nuc transl – modulators of beta-catenin nuclear translocation; actives 0.3% (n = 190,000); nuclear translocation activity, % at 5 µM; AID 1665; HeLa beta-catenin nuclear translocation, immunofluorescence imaging;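 active = nuclear translocation activity above 50% at 5 µM, with a well cell count of 50 or more; inconclusive = wells under 50 cells across six images, flagged as toxic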;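 note: per-cell ratio of nuclear to cytoplasmic median beta-catenin stain intensity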
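System: Human HeLa cells, endogenous beta-catenin | Compound dosing: 5 µM primary, 0.02–20 µM confirmation | Timing: 24 h compound exposure at 37°C, 5% CO2 | Measured by: Fluorescence imaging of beta-catenin antibody stain plus DAPI | Read-out basis: % activation of per-cell nuclear versus cytoplasmic median beta-catenin signal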
KCC2 mod – modulates chloride dependent transport by human KCC2; Q9H2X9; KCC2 cells, thallium flux FluoZin-2 fluorescence; B-score of Tl+ flux slope (higher = more flux/activation; lower = inhibition) at 10 µM; actives 2.2% (n = 190,000);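 active = thallium flux slope and its plate-corrected score both differing from the plate sample mean at a set confidence after two filtering rounds, in either direction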;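 note: slope of fluorescence scaled to starting intensity during 10 to 20 s after thallium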
Target sequence (Q9H2X9 whole entry, looked up): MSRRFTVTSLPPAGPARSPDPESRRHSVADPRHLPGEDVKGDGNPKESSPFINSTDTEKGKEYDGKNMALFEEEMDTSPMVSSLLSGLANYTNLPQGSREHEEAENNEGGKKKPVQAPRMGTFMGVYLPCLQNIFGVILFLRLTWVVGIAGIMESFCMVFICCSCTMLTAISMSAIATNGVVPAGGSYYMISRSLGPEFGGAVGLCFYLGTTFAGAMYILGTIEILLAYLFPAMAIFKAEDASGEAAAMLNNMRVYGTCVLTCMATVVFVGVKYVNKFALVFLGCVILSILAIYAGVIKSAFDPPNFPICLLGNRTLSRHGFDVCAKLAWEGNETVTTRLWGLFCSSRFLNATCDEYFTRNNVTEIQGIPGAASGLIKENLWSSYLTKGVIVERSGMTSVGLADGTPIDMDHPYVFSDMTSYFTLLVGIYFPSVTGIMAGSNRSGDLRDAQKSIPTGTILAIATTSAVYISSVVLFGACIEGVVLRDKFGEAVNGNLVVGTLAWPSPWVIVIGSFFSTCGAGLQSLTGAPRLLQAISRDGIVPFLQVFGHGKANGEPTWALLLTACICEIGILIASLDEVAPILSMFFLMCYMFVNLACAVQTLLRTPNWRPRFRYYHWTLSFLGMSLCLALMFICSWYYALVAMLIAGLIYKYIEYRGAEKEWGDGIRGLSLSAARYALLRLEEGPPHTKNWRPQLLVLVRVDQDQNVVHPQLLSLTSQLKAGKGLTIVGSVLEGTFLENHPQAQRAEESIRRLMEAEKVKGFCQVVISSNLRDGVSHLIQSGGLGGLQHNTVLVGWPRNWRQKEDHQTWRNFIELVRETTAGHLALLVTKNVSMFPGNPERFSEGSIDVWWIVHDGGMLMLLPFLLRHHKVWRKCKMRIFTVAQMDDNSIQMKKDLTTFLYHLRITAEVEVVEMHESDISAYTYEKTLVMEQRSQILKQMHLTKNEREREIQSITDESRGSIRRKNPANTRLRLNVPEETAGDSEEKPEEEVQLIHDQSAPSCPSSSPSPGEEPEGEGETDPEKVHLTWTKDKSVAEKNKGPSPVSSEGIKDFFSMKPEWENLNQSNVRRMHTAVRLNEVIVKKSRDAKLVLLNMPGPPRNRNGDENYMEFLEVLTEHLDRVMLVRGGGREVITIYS
ROMK primary – human ROMK K+ channel modulation, primary screen | Tet-inducible ROMK, thallium flux fluorescence; actives lie on both sides | B-score at 10 µM | actives 2% (n = 130,000) | AID 1918;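 active = signal ratio slope over the read window, or its plate-corrected B-score, at least 3 SD from the plate mean, either direction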;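 note: B-score of the F/F0 ratio slope over 7 to 12 s after thallium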
KCC2 sec1 – KCC2 (human) modulation, secondary assay; AID 1713; actives 15% (n = 3,700); normalised thallium flux (F/F0 slope) at 10 µM; shares compounds with KCC2 mod; HEK293-KCC2, thallium flux, FluoZin2 fluorescence; hits give high values;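 active = thallium flux slope above the same plate's solvent-only control mean plus 3 SD; inconclusive = the two replicate wells disagree; inactive = no significant difference from solvent-only control wells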
KCC2 bumet counter – thallium flux persisting under bumetanide in KCC2 cells, counter-screen secondary assay | shares compounds with KCC2 mod | actives 49% (n = 3,700) | normalized thallium flux at 10 µM | AID 1714 | HEK293-KCC2 + bumetanide/ouabain, thallium flux FluoZin2; hits give high values;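 active = thallium entry rate above the same plate's blocked-transporter control wells by more than 3 SD; inconclusive = the two repeat wells disagree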;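 note: raw slope of fluorescence over initial fluorescence between 10 and 20 s after thallium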
KCC2 secondary2 – KCC2 (human) modulation, second secondary assay | HEK293-KCC2, thallium flux FluoZin2 fluorescence; actives lie on both sides; F/F0 rise rate, 10–20 s post-thallium | actives 23% (n = 3,700) | normalized thallium flux at 10 µM | shares compounds with KCC2 mod;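 active = thallium flux slope more than 3 SD above or below the plate's solvent-only control mean, mostly below; inconclusive = the two repeat wells disagreed; inactive = no significant shift from solvent-only controls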
HEK counter1 – counter-screen for KCC2 modulators: effect in parental HEK293 cells. shares compounds with KCC2 mod. thallium flux rate (normalised fluorescence) at 10 µM. actives 46% (n = 3,700). thallium flux FluoZin2, ouabain; baseline-ratio fluorescence slope, 10–20 s after thallium. AID 1716;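 active = thallium flux rate significantly above the same plate's solvent-only control wells, beyond their mean plus 3 SD; inconclusive = the two replicate wells gave conflicting results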
KCC2 ouabain – KCC2 (human) modulation, ouabain retest; shares compounds with KCC2 mod; actives 48% (n = 3,700); AID 1717; HEK293-KCC2, thallium flux FluoZin2 fluorescence; bidirectional: low = inhibitor, high = activator; raw Tl+ flux slope (below DMSO = inhibition, above = activation) at 10 µM;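 active = thallium flux slope beyond 3 SD from same-plate DMSO control mean in most replicates, usually higher, sometimes lower; inconclusive = repeat tests gave conflicting results; inactive = no significant difference from controls in most replicates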;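 note: slope of initial-normalized fluorescence between seconds 10 and 20 after thallium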
HEK293 Tl flux2 – counter-screen for KCC2 modulators: effect in parental HEK293 cells; thallium flux slope at 10 µM; shares compounds with KCC2 mod; thallium flux FluoZin-2 fluorescence slope; AID 1718; actives 33% (n = 3,700);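 active = thallium flux slope above the same plate's solvent-control mean plus 3 SD in both duplicate wells; inconclusive = duplicate wells that disagreed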;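 note: run without ouabain in cells lacking the KCC2 cotransporter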
Large screens that a line does not name were inactive (follow-up assays come after a bar, where shown).

COc1ccc(NC(=O)/C(C#N)=C/c2ccc(OCc3ccccc3F)cc2)cc1	none
CC(C)/C=C1\CC/C(=C\c2cccnc2)C1=O	KCC2 mod -4.12 | KCC2 sec1 inactive | KCC2 bumet counter inactive | KCC2 secondary2 inactive | HEK counter1 inactive | KCC2 ouabain inactive | HEK293 Tl flux2 inactive
CCCCCC(=O)NNC(=S)NC(=O)c1ccc([N+](=O)[O-])cc1	KCC2 mod 13 | KCC2 sec1 inactive | KCC2 bumet counter 0.027 | KCC2 secondary2 inactive | HEK counter1 0.02 | KCC2 ouabain 0.033 | HEK293 Tl flux2 0.02
COc1cccc(NC(=S)N2CCC(N(C)CC3CCCO3)CC2)c1 (configuration not stated)	none
CCCCN(C(=O)c1ccc(Cl)c(S(=O)(=O)N2CCOCC2)c1)c1c(N)n(CCC)c(=O)[nH]c1=O	none (no result: MT stabilize HCS, Redox H2O2 prof, ROMK primary)
CC(C)(C)C1C/C(=C/c2ccccn2)C(=O)/C(=C/c2ccccn2)C1 (configuration not stated)	KCC2 mod -3.4 (no result: bCat nuc transl) | KCC2 sec1 inactive | KCC2 bumet counter 0.0094 | KCC2 secondary2 inactive | HEK counter1 0.0095 | KCC2 ouabain inactive | HEK293 Tl flux2 inconclusive
Cc1c(NC(=O)c2ccc(-c3ccc([N+](=O)[O-])cc3Cl)o2)c(=O)n(-c2ccccc2)n1C	none
CC(=O)NS(=O)(=O)c1ccc2sc(C)nc2c1	none (no result: MT stabilize HCS, Redox H2O2 prof, ROMK primary)
O=C(N/N=C/c1cc(Br)c(Br)s1)c1ccncc1	KCC2 mod 6.51 (no result: ROMK primary) | KCC2 sec1 inactive | KCC2 bumet counter 0.0145 | KCC2 secondary2 inactive | HEK counter1 0.00968 | KCC2 ouabain inconclusive | HEK293 Tl flux2 inactive
C/C(=N\NC(=O)c1cc(Br)ccc1O)c1cccs1	KCC2 mod 15 | KCC2 sec1 inactive | KCC2 bumet counter 0.031 | KCC2 secondary2 0.043 | HEK counter1 0.03 | KCC2 ouabain 0.037 | HEK293 Tl flux2 0.033
O=C(NC(=S)Nc1ccccc1O)c1ccc(Cl)cc1Cl	KCC2 mod 5.2 | KCC2 sec1 inactive | KCC2 bumet counter 0.013 | KCC2 secondary2 inactive | HEK counter1 0.013 | KCC2 ouabain inconclusive | HEK293 Tl flux2 0.013
C=CCN(CC=C)C(=S)NC(=O)/C=C/c1ccc(OC)cc1	KCC2 mod 74 | KCC2 sec1 0.01 | KCC2 bumet counter 0.14 | KCC2 secondary2 0.096 | HEK counter1 0.11 | KCC2 ouabain 0.11 | HEK293 Tl flux2 0.087
CCOC(=O)c1c2c([nH]c(=S)c1C#N)CCCC2	KCC2 mod 11 (no result: MT stabilize HCS, Redox H2O2 prof, ROMK primary) | KCC2 sec1 inactive | KCC2 bumet counter 0.011 | KCC2 secondary2 inactive | HEK counter1 inconclusive | KCC2 ouabain inconclusive | HEK293 Tl flux2 inactive
O=C(O)c1cc(-c2ccc(/C=N/N3C(=O)C4C5C=CC(CC5)C4C3=O)o2)ccc1Cl (configuration not stated)	KCC2 mod -9.69 | KCC2 sec1 inactive | KCC2 bumet counter inconclusive | KCC2 secondary2 inactive | HEK counter1 inactive | KCC2 ouabain inactive | HEK293 Tl flux2 inactive
Cc1nc(Nc2ccc(Cl)cc2Cl)sc1C(=O)Nc1ccccc1	KCC2 mod 3.7 | KCC2 sec1 inactive | KCC2 bumet counter inactive | KCC2 secondary2 inactive | HEK counter1 inactive | KCC2 ouabain inactive | HEK293 Tl flux2 inactive
C/C(=N\NC(=O)OC(C)(C)C)c1cccc([N+](=O)[O-])c1	none (no result: ROMK primary)
O=C(Cn1cnc2c(nnn2-c2ccccc2)c1=O)NCCc1ccccc1	KCC2 mod -4.3 (no result: ROMK primary) | KCC2 sec1 inactive | KCC2 bumet counter inactive | KCC2 secondary2 0.023 | HEK counter1 inactive | KCC2 ouabain 0.014 | HEK293 Tl flux2 inactive
COc1ccc(O)c(/C=N/NC(=O)c2cc(=O)[nH]c3ccccc23)c1	none (no result: MT stabilize HCS, Redox H2O2 prof, ROMK primary)
Cc1ccc(-c2csc(NC(=O)/C=C/c3ccco3)c2C(=O)O)cc1	none
COc1ccc(CCN2CC(C(=O)NCc3ccc(F)cc3)CC2=O)cc1OC (configuration not stated)	none (no result: MT stabilize HCS, Redox H2O2 prof, ROMK primary)
CC1CC(=O)c2cnc(Nc3cccc(C(F)(F)F)c3)nc2C1 (configuration not stated)	KCC2 mod -3 (no result: ROMK primary) | KCC2 sec1 0.012 | KCC2 bumet counter inconclusive | KCC2 secondary2 inactive | HEK counter1 inactive | KCC2 ouabain inactive | HEK293 Tl flux2 inactive
COc1ccccc1N1CCN(C2CCN(C(=O)COc3cccc(C)c3)CC2)CC1	none
COc1cc2cc(CN(CCc3ccccc3C)C(=S)NCCCN(C)C)c(=O)[nH]c2cc1OC	none
CCN(CC)CCSc1nc2ccccc2c(=S)n1-c1ccccc1	KCC2 mod 2.8 (no result: ROMK primary) | KCC2 sec1 inactive | KCC2 bumet counter inactive | KCC2 secondary2 inactive | HEK counter1 inactive | KCC2 ouabain inactive | HEK293 Tl flux2 inactive
C=CCn1c(CNC(=O)c2cccs2)nnc1SCC(=O)c1ccc(Br)cc1	KCC2 mod -5.08 (no result: bCat nuc transl, ROMK primary) | KCC2 sec1 inactive | KCC2 bumet counter inactive | KCC2 secondary2 inactive | HEK counter1 inactive | KCC2 ouabain 0.0369 | HEK293 Tl flux2 inactive
Cc1cc(=O)[nH]c(-c2ccccc2OC(F)(F)F)n1	none (no result: MT stabilize HCS, Redox H2O2 prof, ROMK primary)
Cc1nc(SCC(=O)NC(C)(C#N)C2CC2)c2c(-c3cccs3)csc2n1 (configuration not stated)	KCC2 mod 5.09 | KCC2 sec1 inactive | KCC2 bumet counter 0.0265 | KCC2 secondary2 inactive | HEK counter1 0.0127 | KCC2 ouabain 0.0335 | HEK293 Tl flux2 0.0115
Cc1c(NC(=O)CC(=O)Nc2c(C)n(C)n(-c3ccccc3)c2=O)c(=O)n(-c2ccccc2)n1C	none (no result: ROMK primary)
Cn1c(=O)c2c(-c3ccc(OC(F)F)cc3)cc(-c3ccccc3)nc2n(C)c1=O	none (no result: MT stabilize HCS, Redox H2O2 prof, ROMK primary)
CC(C)Oc1ccc(/C=C/C(=O)NCC2COc3ccccc3O2)cc1 (configuration not stated)	none (no result: MT stabilize HCS, Redox H2O2 prof, ROMK primary)
O=C(COc1ccccc1C(=O)O)Nc1nc2ccc([N+](=O)[O-])cc2s1	none (no result: MT stabilize HCS, Redox H2O2 prof, ROMK primary)
CC(/C=C/c1ccccc1)=N/NC(=O)c1cccc(Br)c1	KCC2 mod 10.5 | KCC2 sec1 inactive | KCC2 bumet counter 0.0368 | KCC2 secondary2 inactive | HEK counter1 0.0371 | KCC2 ouabain 0.0299 | HEK293 Tl flux2 0.0136
COc1ccc(CNC(=O)c2noc(C)c2[N+](=O)[O-])cc1	none

Source: PubChem BioAssay (several laboratories)
